Assay outcomes from PubChem BioAssay.
This is a sample that favours compounds with a hit; in the whole collection about 1.5% have one here.
iPSC survival up – enhancers of single-cell hiPSC survival, primary screen, ATPlite luminescence; hit rate 0.044% among 360,000; survival enhancement, % at 20 µM; 100% = ROCK inhibitor wells, 0% = DMSO; in the data active = survival enhancement above about 18%;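 also: cells exposed to compounds for 16 hours before the ATP read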
CXCR6 inh – CXCR6 receptor inhibitors, primary screen, cell-based, beta-arrestin, luminescence, CHO-K1 PathHunter, 1536-well | C-X-C chemokine receptor type 6 (Homo sapiens), O00574 | inhibition, % at 20 µM | hit rate 0.36% among 360,000 | AID 602244, 2012; in the data active = inhibition above about 34%, passing the limit was not always enough;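 also: antagonist mode with CXCL16 agonist at 10 nM final; 0% = 10 nM CXCL16 with DMSO and 100% = unstimulated wells without agonist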
CCR6 antagonist – CCR6 receptor antagonists, primary screen, cell-based, CHO-K1, luminescence, beta-arrestin, uHTS. C-C chemokine receptor type 6 (Homo sapiens), P51684. CHO-K1 CCR6 PathHunter beta-arrestin, CCL20-stimulated. inhibition, % at 20 µM. hit rate 0.49% among 340,000. AID 493098, 2011;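 active = compounds whose inhibition of the agonist-driven luminescence signal at 20 µM reaches about 50%, limit read from the data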;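 also: cells stimulated with CCL20 at 14 nM final; plate controls were DMSO with CCL20 for no effect and DMSO without agonist for full effect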
Target sequence (P51684 whole entry, looked up): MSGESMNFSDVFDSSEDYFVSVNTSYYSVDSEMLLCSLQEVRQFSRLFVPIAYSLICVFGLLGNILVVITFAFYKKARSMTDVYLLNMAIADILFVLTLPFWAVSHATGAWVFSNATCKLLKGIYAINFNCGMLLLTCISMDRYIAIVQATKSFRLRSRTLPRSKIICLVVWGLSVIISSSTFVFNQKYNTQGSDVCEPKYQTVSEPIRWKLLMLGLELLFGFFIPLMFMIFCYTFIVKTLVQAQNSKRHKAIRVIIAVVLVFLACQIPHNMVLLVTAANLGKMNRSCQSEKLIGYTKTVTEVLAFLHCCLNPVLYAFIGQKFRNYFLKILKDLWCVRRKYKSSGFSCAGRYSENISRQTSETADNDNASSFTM
APJ antagonist – antagonists of human apelin receptor APJ, primary screen, CHO-K1 cells, beta-arrestin complementation, luminescence | hit rate 0.32% among 330,000 | AID 2521, 2010 | inhibition, % at 20 µM | P35414;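 active = inhibition above about 40% at 20 µM, limit read from the data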;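 also: cells challenged with 10 nM apelin-13 agonist together with compound; plate controls were apelin-13 plus DMSO wells for no effect and DMSO wells lacking apelin-13 for full effect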
APJ agonist – agonists of human apelin receptor APJ, primary screen, CHO-K1 cells, PathHunter beta-arrestin, luminescence | 0% DMSO wells, 100% apelin | activation, % at 20 µM | AID 2520, 2010 | P35414 | hit rate 0.11% among 330,000;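 active = activation more than six SD over the plate average, tested at 20 µM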;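 also: 0% = DMSO alone and 100% = apelin-13 at 10 nM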
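Assay system – PathHunter CHO-K1 APJ (AGTRL-1) beta-arrestin reporter cells · Compound – one dose, 20 µM compound, 1% DMSO · Timing – compound 90 min 25 °C, reagent 1 h · Measured by – luminescence from split beta-galactosidase complementation, Galacton Star/Emerald II substrate · Measure – beta-arrestin recruitment to APJ as agonist activity, luminescent signal · Benchmarks – DMSO vs Apelin-13 10 nM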
EBI2 block – EBI2 receptor antagonists, beta-arrestin recruitment, primary screen, cell-based, luminescence, 7a,25-OHC stimulation, uHTS. 7a,25-OHC stimulated. inhibition, % at 5 µM. G-protein coupled receptor 183 (Homo sapiens), P32249. hit rate 0.81% among 360,000; in the data active = inhibition above about 38%;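 also: enzyme fragment complementation signal reports receptor beta-arrestin coupling in cells; 0% = agonist plus DMSO wells and 100% = wells without agonist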
EBI2 conf – EBI2 antagonist hit retest, beta-arrestin, confirmation, cell-based, single concentration, luminescence, 7a,25-OHC stimulation; hit rate 29% among 2,400; 7a,25-OHC antagonism; inhibition, % at 5 µM; shares compounds with EBI2 block;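 active = inhibition of at least 50%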
EBI2 agonist – EBI2 agonist activity of antagonist hits, confirmation, counter-screen for EBI2 antagonist project, cell-based, single concentration, agonist mode, luminescence. activation, % at 5 µM. AID 652000, 2013. 2,400 tested, under 10 active. shares compounds with EBI2 block. EBI2-expressing cells, 60 min; 0% vehicle, 100% 7α,25-dihydroxycholesterol control;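 active = activation of at least 50%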
bGal counter – E. coli beta-galactosidase enzyme inhibition, confirmation, counter-screen for EBI2 antagonist project, biochemical, luminescence, single concentration. hit rate 1% among 2,400. inhibition, % at 5 µM. purified beta-galactosidase, luminescent Galacton Star, 15 min. shares compounds with EBI2 block;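 active = replicate-average signal at least 3 plate SD below neutral wells, shown as high inhibition, flagging enzyme-inhibiting false positives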;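 also: 0% = DMSO wells with enzyme and 100% = wells lacking enzyme; higher means stronger loss of beta-gal luminescence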
* = called active by the depositor; . = no result given.

SMILES	iPSC survival up	CXCR6 inh	CCR6 antagonist	APJ antagonist	APJ agonist	EBI2 block	EBI2 conf	EBI2 agonist	bGal counter
COc1ccc2nc(C)cc(SCC(=O)NNC(=O)COc3ccc(C)cc3)c2c1	-1	-2	-15	18	-2	67*	17	2	7
O=C(/C=C/c1ccc(F)cc1)c1ccc(N2CCOCC2)cc1	-1	0	24	8	-3	66*	51*	2	2
COc1cc(-c2ccc3c(=O)c4ccccc4sc3c2)cc(OC)c1OC	0	-6	-8	1	-2	44*	27	-1	-10
O=C(/C=C/c1cccc([N+](=O)[O-])c1)N1CCN(c2ccccn2)CC1	0	-4	-5	0	2	38	.	.	.
COc1cc(OC)nc(C(NC(=O)C2CCN(Cc3ccc(Oc4ccccc4)cc3)CC2)c2ccccc2C)n1 (stereo not drawn)	3	28	.	.	.	53*	19	-1	-9
COc1ccc(-n2cc(-c3ccccc3)nc2SC)cc1	3	-1	12	20	1	42*	34	0	3
CN1CCC(N(C)C(=O)c2ccc(Cl)c(S(=O)(=O)N3CCOCC3)c2)CC1	0	6	-1	-7	9	-3	.	.	.
COc1ccc([C@H]2[C@H](C(=O)C(C)(C)C)N3N=Cc4ccccc4C3[C@]23N=C(c2ccccc2)OC3=O)cc1 (stereo partly drawn)	4	3	21	7	-1	-1	.	.	.
COc1ccc(CNc2ccccc2)cc1Br	0	2	21	16	-4	-5	.	.	.
Cn1cccc1Cc1nnc(SCC(=O)N2CCc3ccccc32)n1CCc1ccccc1	1	-4	13	-1	-4	68*	40	0	-10
O=C(CSCc1c(Cl)cccc1Cl)Nc1ccccc1-c1ccccc1	-2	7	37	.	.	41*	27	1	1
COc1ccc(-c2csc(N3C(=O)C4C5c6ccccc6C(c6ccccc65)[C@@H]4C3=O)n2)cc1 (stereo partly drawn)	1	1	-5	5	1	0	.	.	.
CCC(c1nnnn1-c1ccc2c(c1)OCCO2)N1CCN(C/C=C/c2ccccc2)CC1 (stereo not drawn)	1	-9	.	.	.	18	.	.	.
COc1ccc(CNC(=O)/C=C/[C@H]2O[C@@H](n3ccc(=O)[nH]c3=O)[C@H](O)[C@@H]2O)cc1	7	-6	.	.	.	-11	.	.	.
CC(C)CNC(=O)c1cc([N+](=O)[O-])ccc1N1CCCCC1	-1	2	41	3	-3	21	.	.	.
CCOC(=O)c1ccc(NC(=O)c2nc[nH]c2C(=O)N[C@@H](C)CO)cc1	6	-6	.	.	.	1	.	.	.
N[C@@H](Cc1cnc[nH]1)C(=O)Nc1ccc2ccccc2c1	2	3	-5	.	.	-8	.	.	.
O=C(COC(=O)Cc1c(Cl)cccc1Cl)Nc1ccccc1-c1ccccc1	-1	-8	17	3	-2	12	.	.	.
CC(=O)C[C@@H](O)CC(=O)[C@@H]1OC(=O)CCCCCCCCc2ccccc21	-1	-4	-2	-2	-2	-4	.	.	.
O=C(/C=C/c1ccc(Cl)cc1)NCCc1ccccc1	3	-9	3	10	-5	54*	25	-1	-9
COC(=O)c1c(NC(NC(=O)CC(C)C)C(Cl)(Cl)Cl)sc2c1CCC2 (stereo not drawn)	0	-2	2	17	1	64*	12	0	6
Cc1ccc(CNC(=O)C2CCN(S(=O)(=O)c3cccs3)CC2)cc1	0	-1	8	-1	-2	60*	51*	0	-21
COC(=O)c1cn(Cc2cc(OC)ccc2OC)cc(F)c1=O	-1	3	-2	-13	0	-15	.	.	.
COc1cc(F)cc(C2=CC(=O)C[C@H](c3ccc(F)cc3)C2)c1	-2	-1	19	14	-4	52*	40	-2	-8
Cc1ccc(C(=O)C(C)OC(=O)CCN2C(=O)C3C4C=CC(C5CC45)C3C2=O)cc1 (stereo not drawn)	0	0	15	-43	2	4	.	.	.
SMILES	iPSC survival up	CXCR6 inh	CCR6 antagonist	APJ antagonist	APJ agonist	EBI2 block	EBI2 conf	EBI2 agonist	bGal counter
COc1cc(C(=O)N2CCN(C(=O)c3cc(-c4ccc(Br)cc4)n[nH]3)CC2)cc(OC)c1OC	0	2	4	-51	-1	52*	10	-1	-13
O=C(COc1ccc(Br)cc1)N1CCc2ccccc2C1	-1	4	17	2	2	58*	73*	-1	7
Cc1ccc(C(=O)Nc2ccccc2C(=O)NCc2ccco2)cc1S(=O)(=O)N1CCCCC1	-3	12	26	-1	-4	44*	28	0	8
COc1ccc(S(=O)(=O)N2CCN(C(=O)c3cc(-c4ccccc4OC)n[nH]3)CC2)cc1	-1	-13	6	-4	3	63*	38	1	7
COc1ccc(OC)c(/C=C2\SC(N3CCCC(C)C3)=NC2=O)c1 (stereo not drawn)	0	2	13	8	-3	7	.	.	.
CCc1nnc(NC(=O)C2CC(=O)N(Cc3ccccc3)C2)s1 (stereo not drawn)	-1	3	11	2	0	-2	.	.	.
Cc1cc(C(=O)NCC(=O)OCC(=O)N(C2CCCCC2)C2CCCCC2)ccc1[N+](=O)[O-]	2	-2	11	8	-3	81*	47	-1	-8
COn1c(-c2ccc(Cl)cc2)nc2ncccc21	0	1	0	9	-4	-13	.	.	.
COc1ccc2c(c1)oc1c(SCc3nc4ccccc4[nH]3)nc(C)nc12	-1	9	8	-6	-1	78*	51*	0	-5
O=C(/C=C/c1ccc([N+](=O)[O-])cc1)N1CCN(c2ccccc2F)CC1	2	5	-10	8	2	68*	24	2	7
COCCCn1c2nc3ccccc3nc2c2c(=O)n(Cc3ccc(Cl)cc3)cnc21	-1	8	15	15	-1	4	.	.	.
